This note sets out measurements from the RNAGym collection of RNA variant scans (doi:10.1126/science.aae0568).

B1: tRNA (parent)
chain: GUUCCGUUGGCGUAAUGGUAACGCGUCUCCCUCCUAAGGAGAAGACUGCGGGUUCGAGUCCCGUACGGAACG

This sample holds only a part of the variants without activity.

The variants in this data set derive from B1. Nature of the data set: yeast fitness relative to wild type (ratio to wild type); higher = fitter; tRNA-Arg(CCU), competitive growth, 37 C, YPD. An outline of the steps: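 Start and end populations of a pooled competition were compared by 100-nucleotide paired-end sequencing of gene amplicons. The Saccharomyces cerevisiae strains carried tRNA-Arg(CCU) gene variants at the native genomic locus, synthesised with a 3% per-site mutation rate at 69 sites, and competed in YPD at 37°C for 24 hours in six parallel replicates. Darwinian fitness relative to wild type was based on the change in genotype frequencies. Genotypes required ≥ 100 starting reads, and estimates < 0.5 were set to 0.5.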
On to A15U U53A C62A, for which the yeast fitness was ≤ 0.5.

U16A G50C C55U U59G C66U G67A: the yeast fitness was ≤ 0.5.

Take U16A A21U A42U: the yeast fitness turned out to be 0.591.

For the variant U16C C24U C29A C31G C34G, the yeast fitness was ≤ 0.5.

On to U16C G25C C34U U64G, for which the yeast fitness stood at 0.585.

On to A15U U16A, for which the yeast fitness was 0.705.

Consider A15U U16C, for which the yeast fitness was found to be 0.893.

Take A15U G68C: the yeast fitness is 0.671.

For A15U G39C A42C A65C, the yeast fitness is ≤ 0.5.

U16A C24U G44C C61U C66U: the yeast fitness is ≤ 0.5.

With U16C C55G, the yeast fitness is 0.669.

Consider U16C C55A, for which the yeast fitness came out at 0.664.

On to U16C C31U C33U G63C, for which the yeast fitness was ≤ 0.5.

With U16C C27G C29U U54C, the yeast fitness amounted to 0.568.

As to U16A C24U C29A, the yeast fitness was found to be 0.57.

For A15U U19C U47C A65G G68C, the yeast fitness was ≤ 0.5.

Consider U16A U19C C61A A65U, for which the yeast fitness amounted to 0.6.

Take U16C C31G G39A A57U: the yeast fitness was determined as 0.692.

For the variant U16A G44A, the yeast fitness worked out at 0.999.

On to U16A G44C, for which the yeast fitness was determined as 0.751.

For U16C G18A C24G A45U, the yeast fitness is ≤ 0.5.

Consider U16A A21G C27G C46U, for which the yeast fitness worked out at 0.566.

As to U16C C30G, the yeast fitness was found to be 0.708.

Regarding U16C C30A, the yeast fitness stood at 0.834.

In the case of A15U G23C C33A, the yeast fitness is ≤ 0.5.

U16A C29G C31G C62U A69C: the yeast fitness was ≤ 0.5.

As for U16A A43C, the yeast fitness turned out to be 0.906.

As for U16C C33U A36C G56C, the yeast fitness is ≤ 0.5.

As to U16A C24G G51A, the yeast fitness is ≤ 0.5.

With A15U G56A, the yeast fitness was found to be 0.727.

In the case of U16C A20U C24U C49A, the yeast fitness is ≤ 0.5.

For U16A G39A G48A G63A A65C, the yeast fitness is ≤ 0.5.

A15U G18C G41A A69C A70G: the yeast fitness is ≤ 0.5.

In the case of U16A G39A C46U A57U G67A, the yeast fitness is ≤ 0.5.

Consider U16C C34G G44A A65U, for which the yeast fitness was ≤ 0.5.

For U16C G18A C24G A45U C62A, the yeast fitness was ≤ 0.5.

On to U16C C66U, for which the yeast fitness is 0.891.

As to U16C C60G, the yeast fitness came out at 0.658.

Regarding U16A G58A G67U, the yeast fitness was ≤ 0.5.

Regarding U16C A42C A65U, the yeast fitness is 0.585.

Regarding A15U G23A C24G C29U C61A A69G, the yeast fitness was ≤ 0.5.

As to U16A G17C A43U A45C C46A, the yeast fitness came to 0.613.

U16A G17A C34U C66U A70U: the yeast fitness is ≤ 0.5.

On to U16C C33U A36C A45C U64G, for which the yeast fitness was ≤ 0.5.

As to U16A C27G, the yeast fitness was 0.548.

For U16A G48C C55G G67C A70U, the yeast fitness worked out at 0.604.

Take A15U G48A: the yeast fitness is 0.763.

As for U16C A40U A57C A70U, the yeast fitness stood at 0.585.

In the case of A15U U19G C27A U28A, the yeast fitness stood at 0.578.

As to A15U U35A G50C A65C, the yeast fitness was ≤ 0.5.

With U16C C22U A70U, the yeast fitness is 0.572.

For the variant A15U G58C C66U, the yeast fitness worked out at 0.631.

A15U G56A C61G C66U: the yeast fitness is ≤ 0.5.

With A15U U32G G44A G50A U54A, the yeast fitness was ≤ 0.5.

Consider U16C C22U A65U, for which the yeast fitness was ≤ 0.5.

Consider U16C C22A A40G C60A, for which the yeast fitness was ≤ 0.5.

For the variant U16C A43G, the yeast fitness worked out at 1.13.

For the variant U16C G17C A21C C66U G68A, the yeast fitness is ≤ 0.5.

For the variant U16C A21C A37G A69G A70G, the yeast fitness was ≤ 0.5.

In the case of U16A C22A, the yeast fitness amounted to 0.941.

Turning to U16A C22G, the yeast fitness was 0.989.

As for U16A C22U, the yeast fitness came to 0.773.

On to A15U U28C, for which the yeast fitness amounted to 0.772.

Regarding U16C C61U, the yeast fitness amounted to 0.93.

Regarding U16A C55A, the yeast fitness was 0.699.

On to U16A C22U U26C G67A, for which the yeast fitness is ≤ 0.5.

As to A15U U59C C62A, the yeast fitness is ≤ 0.5.

For the variant U16A C27G C46G G67A, the yeast fitness was 0.505.

In the case of A15U G56C G67U, the yeast fitness is ≤ 0.5.

As for U16C C46G C49U, the yeast fitness came out at 0.731.

Turning to A15U U32A C33G U53A, the yeast fitness is ≤ 0.5.

As to U16C C22U A40G A43U C46G C49G C62U, the yeast fitness is 0.55.

For A15U G23A C49G, the yeast fitness came out at 0.583.

On to U16C G18C A42G, for which the yeast fitness is ≤ 0.5.

As to U16A G48A C62G A69U, the yeast fitness was found to be 0.629.

For U16A A57U C66U, the yeast fitness came out at 0.528.

Take A15U U16A A21C C33G: the yeast fitness amounted to 0.558.

For the variant U16A C29U, the yeast fitness is 0.775.

For U16A U19A, the yeast fitness worked out at 0.952.

As for U16A U19C, the yeast fitness stood at 1.03.

On to U16C A37G A42C G67A, for which the yeast fitness was ≤ 0.5.

For A15U U16A C22G C60U, the yeast fitness is ≤ 0.5.

For the variant A15U G23A A45G, the yeast fitness is ≤ 0.5.

Consider U16A A21G C34U, for which the yeast fitness is ≤ 0.5.

As for U16C C46U, the yeast fitness was determined as 1.05.

Regarding U16A A21U G23C U47C, the yeast fitness was ≤ 0.5.

Consider U16A C60G C61G G68C, for which the yeast fitness is ≤ 0.5.

On to U16A C30G A57U, for which the yeast fitness was ≤ 0.5.

With U16C A21C A37G C55A, the yeast fitness is ≤ 0.5.

On to U16A A21G C27G G68C, for which the yeast fitness was ≤ 0.5.

For U16A A20G C29G C30U A40U A70G, the yeast fitness was ≤ 0.5.

With U16A C34U U54C, the yeast fitness is ≤ 0.5.

As to U16C C30U C34G, the yeast fitness worked out at 0.579.

As for U16C G18C C24U A40U C55U U59A, the yeast fitness is ≤ 0.5.

Regarding U16C C46G G56A, the yeast fitness was 0.748.

Take U16A C30G C34G A42U G52A A57C A65G: the yeast fitness was ≤ 0.5.

For the variant U16C C27A A45U C60G A65U, the yeast fitness worked out at 0.542.

Turning to U16A A37G G44A A69U, the yeast fitness is ≤ 0.5.

With U16A A20U U35C G39C A42C G48A, the yeast fitness was ≤ 0.5.

On to U16A A20U C24G C33G C61A, for which the yeast fitness is ≤ 0.5.

In the case of U16A C62U A69G, the yeast fitness came out at 0.922.

As for U16A C62A, the yeast fitness was found to be 0.786.

On to U16A C22G C61U A65G, for which the yeast fitness is ≤ 0.5.

Consider U16A C55G C61U, for which the yeast fitness is ≤ 0.5.

With U16C A40G C46A, the yeast fitness was 0.712.

On to A15U G58C A70U, for which the yeast fitness is 0.643.

For U16A C27G A65C, the yeast fitness was found to be 0.585.

Turning to U16C C29U G63A, the yeast fitness came to 0.527.

As for U16C G17A C34U A42U U64A G68U, the yeast fitness is ≤ 0.5.

U16C C24U C30U: the yeast fitness was ≤ 0.5.

Turning to A15U U26A C31A, the yeast fitness is ≤ 0.5.

As to U16A A40G, the yeast fitness stood at 0.913.

As for U16A G51A, the yeast fitness was found to be 0.752.

For the variant A15U G38C G39A A43C C60G A65C, the yeast fitness was found to be 0.559.

On to U16C C22U C33G C55G, for which the yeast fitness came to 0.53.

U16C A45G: the yeast fitness was 0.919.

For the variant A15U G18C G23C C24G, the yeast fitness was ≤ 0.5.

Regarding U16C A42C U53A, the yeast fitness is ≤ 0.5.

U16C A21U A43U C61G: the yeast fitness is ≤ 0.5.

On to U16A G25C A40C C49U, for which the yeast fitness was ≤ 0.5.

Turning to U16C A36G G68A, the yeast fitness was determined as 0.556.

For U16A G58C, the yeast fitness was 0.963.

A15U U47A A57U: the yeast fitness was 0.719.

In the case of A15U U32A G50A G51A G56C C61G C62U, the yeast fitness was ≤ 0.5.

As for U16A C33G C49A, the yeast fitness is 0.537.

Regarding A15U U64A, the yeast fitness was 0.709.

With U16A G39A C46U A57U C66U, the yeast fitness was ≤ 0.5.

With U16A C24U C62U, the yeast fitness was determined as 0.692.

As for U16A C60A C62U, the yeast fitness came out at 0.609.

Take U16C A43G U59C: the yeast fitness stood at 0.609.

Take U16A G39C: the yeast fitness was found to be 0.646.

Consider U16A C24G A43C, for which the yeast fitness is 0.512.

U16C C22G U64C: the yeast fitness came out at 0.625.

As to A15U G25C G67A, the yeast fitness was ≤ 0.5.

As for U16A C31A C33G G38A C66U, the yeast fitness is ≤ 0.5.

As for U16A A36U C46A, the yeast fitness is ≤ 0.5.

Consider U16C A21C G41C A43C, for which the yeast fitness was ≤ 0.5.

For the variant U16C C24G G44A C60U G67C, the yeast fitness is ≤ 0.5.

With U16C A21G G63C, the yeast fitness is ≤ 0.5.

For the variant U16C G25A C27A C29U G44A C55A, the yeast fitness is ≤ 0.5.

Consider U16A C55U U59A A65C, for which the yeast fitness is ≤ 0.5.

Regarding U16C C24U U53C C60G, the yeast fitness is 0.559.

As for U16A C49U G52A C60A, the yeast fitness was ≤ 0.5.

Take A15U U19A G41C C55G C66G: the yeast fitness was ≤ 0.5.

U16C G25U U32C A69C: the yeast fitness was ≤ 0.5.

With U16C C22U C24U C29U C49U C60U, the yeast fitness is ≤ 0.5.

For A15U U26A C31A G67U, the yeast fitness is ≤ 0.5.

On to U16A A42C, for which the yeast fitness stood at 0.854.

As for U16C G25A U28C G52C, the yeast fitness was ≤ 0.5.

With A15U G38C G50C C60U, the yeast fitness was ≤ 0.5.

For the variant U16C C27U C29A A40G A43C G50U, the yeast fitness was ≤ 0.5.

For U16A U32C A37U C49A C60U G68C, the yeast fitness is ≤ 0.5.

In the case of U16A G23C C29U C31G, the yeast fitness is ≤ 0.5.

As to U16A A65G, the yeast fitness worked out at 0.933.

On to U16C C22U A37U C49A C62U, for which the yeast fitness was 0.6.

Consider U16A G23A C33A, for which the yeast fitness came to 0.644.

As for U16A G56A, the yeast fitness is 0.875.

On to U16A C30G G44C A65C, for which the yeast fitness is ≤ 0.5.

As for U16A G25A C49A, the yeast fitness is ≤ 0.5.

With A15U U47A G63A, the yeast fitness was ≤ 0.5.

Take U16A C30A A42C: the yeast fitness was determined as 0.558.

As to U16C C24G U32A G56A, the yeast fitness came to 0.544.

In the case of U16A C22U G48A, the yeast fitness came out at 0.631.

For the variant U16A C34A A40U, the yeast fitness is ≤ 0.5.

Regarding A15U U64C A65G, the yeast fitness stood at 0.528.

Turning to U16C C24U C29A U32A C46G A57C, the yeast fitness is 0.522.

For the variant U16C C33U A57G G63C, the yeast fitness was ≤ 0.5.
